Reference: ChEMBL document CHEMBL1151781, “Selectivity of inhibitors of endocannabinoid biosynthesis evaluated by activity-based protein profiling” (Bioorg Med Chem Lett, 2008)
Active and inactive are the calls of the source. The calls are words filed in the database; no cut-off is given here.

Legend:
[1] = target: Lysophosphatidylserine lipase ABHD12 (Homo sapiens, UniProt Q8N2K0); assay: Inhibition of recombinant ABHD12 transfected in HEK293T cells by SDS-PAGE using rhodamine-tagged FP probe; type: cell-based, HEK-293T
Chain of Lysophosphatidylserine lipase ABHD12 (Q8N2K0 whole entry): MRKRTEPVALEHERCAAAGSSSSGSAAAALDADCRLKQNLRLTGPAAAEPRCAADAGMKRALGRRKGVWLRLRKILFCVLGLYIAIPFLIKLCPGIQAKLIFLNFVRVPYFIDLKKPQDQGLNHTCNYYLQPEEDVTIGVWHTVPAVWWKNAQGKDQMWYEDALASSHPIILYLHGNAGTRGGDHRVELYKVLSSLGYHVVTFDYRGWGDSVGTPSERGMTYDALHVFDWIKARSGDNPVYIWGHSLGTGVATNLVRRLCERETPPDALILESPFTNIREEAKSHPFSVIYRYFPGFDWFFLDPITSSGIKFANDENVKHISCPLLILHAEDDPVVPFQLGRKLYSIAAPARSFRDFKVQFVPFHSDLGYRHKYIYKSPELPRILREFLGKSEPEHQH
In short: (§1)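 HEK293T cells were transfected with cDNA for the target hydrolase. The transfected proteome was treated with inhibitor across 0.01-100 μM, then labeled with rhodamine-tagged fluorophosphonate probe (FP-Rh). Loss of probe labeling was read to give IC50. Values are means ± standard errors of three independent experiments.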

[2] = target: Diacylglycerol lipase-beta (Homo sapiens) (UniProt Q8NCG7); assay: Inhibition of recombinant DAGLbeta overexpressed in african green monkey COS7 cells assessed as accumulation of 2-arachidonoylglycerol […]; type: cell-based; details: COS-7
Chain of Diacylglycerol lipase-beta (Homo sapiens) (Q8NCG7 whole entry): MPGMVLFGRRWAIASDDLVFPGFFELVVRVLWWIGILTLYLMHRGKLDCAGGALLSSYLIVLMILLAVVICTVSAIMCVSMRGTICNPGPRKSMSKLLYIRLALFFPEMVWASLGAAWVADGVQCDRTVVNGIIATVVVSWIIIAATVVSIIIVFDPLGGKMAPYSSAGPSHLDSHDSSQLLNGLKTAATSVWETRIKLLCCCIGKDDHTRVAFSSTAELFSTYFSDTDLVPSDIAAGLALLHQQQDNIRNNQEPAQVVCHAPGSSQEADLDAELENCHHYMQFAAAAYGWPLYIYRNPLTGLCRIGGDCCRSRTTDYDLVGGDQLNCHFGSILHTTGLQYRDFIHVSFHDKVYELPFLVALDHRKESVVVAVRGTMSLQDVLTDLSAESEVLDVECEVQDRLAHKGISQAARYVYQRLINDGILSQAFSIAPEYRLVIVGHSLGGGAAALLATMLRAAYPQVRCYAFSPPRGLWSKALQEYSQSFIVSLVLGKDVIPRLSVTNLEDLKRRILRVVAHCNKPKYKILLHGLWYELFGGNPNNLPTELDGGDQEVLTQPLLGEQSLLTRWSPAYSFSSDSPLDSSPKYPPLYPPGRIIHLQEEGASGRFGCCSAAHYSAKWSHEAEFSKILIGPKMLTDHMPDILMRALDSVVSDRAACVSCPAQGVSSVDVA

[3] = target: Platelet-activating factor acetylhydrolase (Homo sapiens, UniProt Q13093); assay: Inhibition of recombinant PLA2g7 transfected in HEK293T cells by SDS-PAGE using rhodamine-tagged FP probe; type: cell-based, HEK-293T; in short: as §1
Chain of Platelet-activating factor acetylhydrolase (Q13093 whole entry): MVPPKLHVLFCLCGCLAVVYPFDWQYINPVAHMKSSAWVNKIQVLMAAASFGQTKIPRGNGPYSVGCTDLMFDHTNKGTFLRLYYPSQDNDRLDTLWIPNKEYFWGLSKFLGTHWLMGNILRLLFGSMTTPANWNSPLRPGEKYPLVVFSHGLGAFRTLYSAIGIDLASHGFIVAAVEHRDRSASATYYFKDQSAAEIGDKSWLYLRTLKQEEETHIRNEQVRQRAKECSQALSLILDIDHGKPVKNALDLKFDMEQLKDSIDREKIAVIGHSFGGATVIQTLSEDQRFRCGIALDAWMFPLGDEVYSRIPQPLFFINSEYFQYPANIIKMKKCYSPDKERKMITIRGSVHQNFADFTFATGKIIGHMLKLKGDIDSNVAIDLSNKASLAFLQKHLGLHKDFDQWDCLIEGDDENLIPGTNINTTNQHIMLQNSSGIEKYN

[4] = target: T1, Diacylglycerol lipase-alpha (Mus musculus) (UniProt Q6WQJ1); assay: Inhibition of DAGLalpha in mouse brain assessed as >15 average spectral count at 5 uM treated for 30 mins by ABPP-MudPIT assay; type: tissue-based
T1 sequence (whole entry): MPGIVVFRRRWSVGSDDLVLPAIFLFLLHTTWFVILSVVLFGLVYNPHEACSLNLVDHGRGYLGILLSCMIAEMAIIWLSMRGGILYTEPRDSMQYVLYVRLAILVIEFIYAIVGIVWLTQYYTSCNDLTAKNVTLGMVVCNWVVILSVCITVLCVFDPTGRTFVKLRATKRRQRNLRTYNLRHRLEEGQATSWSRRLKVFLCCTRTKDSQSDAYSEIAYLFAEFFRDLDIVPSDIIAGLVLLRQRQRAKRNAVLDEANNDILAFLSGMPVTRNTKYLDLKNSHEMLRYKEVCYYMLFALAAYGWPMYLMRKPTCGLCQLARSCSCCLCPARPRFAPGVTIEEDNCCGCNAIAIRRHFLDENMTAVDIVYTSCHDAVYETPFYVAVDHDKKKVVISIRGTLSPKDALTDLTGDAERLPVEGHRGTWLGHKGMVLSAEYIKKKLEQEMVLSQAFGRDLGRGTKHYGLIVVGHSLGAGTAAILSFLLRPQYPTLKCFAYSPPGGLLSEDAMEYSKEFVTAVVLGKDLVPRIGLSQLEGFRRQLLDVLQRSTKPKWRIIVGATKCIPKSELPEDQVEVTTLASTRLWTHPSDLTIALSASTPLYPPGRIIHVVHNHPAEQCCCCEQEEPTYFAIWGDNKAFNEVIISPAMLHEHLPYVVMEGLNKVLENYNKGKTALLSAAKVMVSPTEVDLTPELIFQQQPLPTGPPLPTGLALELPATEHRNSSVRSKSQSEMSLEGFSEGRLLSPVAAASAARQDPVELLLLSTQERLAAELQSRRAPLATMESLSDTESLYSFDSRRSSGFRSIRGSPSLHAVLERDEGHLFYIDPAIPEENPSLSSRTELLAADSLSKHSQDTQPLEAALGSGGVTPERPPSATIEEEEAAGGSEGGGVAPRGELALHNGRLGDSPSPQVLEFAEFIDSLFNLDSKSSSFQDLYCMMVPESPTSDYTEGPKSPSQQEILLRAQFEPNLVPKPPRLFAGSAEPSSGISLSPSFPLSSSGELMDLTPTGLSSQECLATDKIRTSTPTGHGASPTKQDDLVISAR

[5] = target: Neutral cholesterol ester hydrolase 1 (Homo sapiens, UniProt Q6PIU2); assay: Inhibition of recombinant KIAA1363 transfected in HEK293T cells by SDS-PAGE using rhodamine-tagged FP probe; type: cell-based, HEK-293T; in short: as §1
Chain of Neutral cholesterol ester hydrolase 1 (Q6PIU2 whole entry): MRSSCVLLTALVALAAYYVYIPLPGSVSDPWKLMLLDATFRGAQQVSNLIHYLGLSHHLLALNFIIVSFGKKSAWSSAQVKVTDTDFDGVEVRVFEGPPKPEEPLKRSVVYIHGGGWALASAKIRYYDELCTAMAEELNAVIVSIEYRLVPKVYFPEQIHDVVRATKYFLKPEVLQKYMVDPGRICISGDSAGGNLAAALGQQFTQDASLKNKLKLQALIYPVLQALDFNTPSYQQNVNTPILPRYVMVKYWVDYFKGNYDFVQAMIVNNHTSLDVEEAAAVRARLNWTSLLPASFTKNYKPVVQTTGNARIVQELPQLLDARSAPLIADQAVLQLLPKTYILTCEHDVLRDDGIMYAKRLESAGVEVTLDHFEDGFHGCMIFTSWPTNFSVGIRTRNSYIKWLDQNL

[6] = target: T2, Lysophosphatidylserine lipase ABHD12 (Mus musculus) (UniProt Q99LR1); assay: Inhibition of ABHD12 in mouse brain at 0.01 to 100 uM treated for 30 mins by SDS-PAGE using rhodamine-tagged FP probe; type: tissue-based
T2 sequence (whole entry): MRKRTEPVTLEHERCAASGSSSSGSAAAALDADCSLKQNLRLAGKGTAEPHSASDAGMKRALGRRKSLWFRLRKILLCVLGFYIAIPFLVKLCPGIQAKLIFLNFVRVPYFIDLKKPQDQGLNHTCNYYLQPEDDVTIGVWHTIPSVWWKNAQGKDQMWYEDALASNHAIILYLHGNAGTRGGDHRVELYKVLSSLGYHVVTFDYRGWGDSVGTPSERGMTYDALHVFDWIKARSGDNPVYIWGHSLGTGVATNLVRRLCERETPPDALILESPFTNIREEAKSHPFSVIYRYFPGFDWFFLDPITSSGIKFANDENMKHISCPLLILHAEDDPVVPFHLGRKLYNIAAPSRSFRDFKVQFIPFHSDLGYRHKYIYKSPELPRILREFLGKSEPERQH
In short: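 Mouse brain membrane proteome preincubated with inhibitor across 0.01-100 μM for 30 min. A rhodamine-tagged fluorophosphonate probe (FP-Rh) was then added for 60 min. Samples were resolved by SDS-PAGE, and probe labeling of each hydrolase band was read by in-gel fluorescence scanning.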

[7] = target: Acetylcholinesterase (Mus musculus) (UniProt P21836); assay: Inhibition of AChE in mouse brain by LC-MS analysis; type: tissue-based
Chain of Acetylcholinesterase (Mus musculus) (P21836 whole entry): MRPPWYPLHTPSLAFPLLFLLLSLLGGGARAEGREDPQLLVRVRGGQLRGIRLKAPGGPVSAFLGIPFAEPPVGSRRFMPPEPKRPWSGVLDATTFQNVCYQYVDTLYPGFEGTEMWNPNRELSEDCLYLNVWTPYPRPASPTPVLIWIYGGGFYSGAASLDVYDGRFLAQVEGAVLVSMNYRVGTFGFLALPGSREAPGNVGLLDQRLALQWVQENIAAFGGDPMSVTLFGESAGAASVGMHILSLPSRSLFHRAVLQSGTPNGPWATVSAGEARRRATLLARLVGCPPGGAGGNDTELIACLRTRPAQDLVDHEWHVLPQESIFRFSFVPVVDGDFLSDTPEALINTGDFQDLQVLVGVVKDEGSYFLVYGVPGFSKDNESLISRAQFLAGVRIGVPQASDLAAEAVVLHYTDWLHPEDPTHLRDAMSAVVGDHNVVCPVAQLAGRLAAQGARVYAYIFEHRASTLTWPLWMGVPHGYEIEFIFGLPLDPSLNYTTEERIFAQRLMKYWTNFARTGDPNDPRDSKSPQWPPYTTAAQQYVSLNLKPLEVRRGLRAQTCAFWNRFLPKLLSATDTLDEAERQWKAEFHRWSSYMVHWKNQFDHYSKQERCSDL

[8] = target: T1, Diacylglycerol lipase-alpha (Mus musculus); assay: Inhibition of DAGLalpha in mouse brain assessed as >15 average spectral count at 50 uM treated for 30 mins by ABPP-MudPIT assay; type: tissue-based
[9] = target: Fatty-acid amide hydrolase 1 (Homo sapiens, UniProt O00519); assay: Inhibition of recombinant FAAH transfected in HEK293T cells by SDS-PAGE using rhodamine-tagged FP probe; type: cell-based, HEK-293T; in short: as §1
Chain of Fatty-acid amide hydrolase 1 (O00519 whole entry): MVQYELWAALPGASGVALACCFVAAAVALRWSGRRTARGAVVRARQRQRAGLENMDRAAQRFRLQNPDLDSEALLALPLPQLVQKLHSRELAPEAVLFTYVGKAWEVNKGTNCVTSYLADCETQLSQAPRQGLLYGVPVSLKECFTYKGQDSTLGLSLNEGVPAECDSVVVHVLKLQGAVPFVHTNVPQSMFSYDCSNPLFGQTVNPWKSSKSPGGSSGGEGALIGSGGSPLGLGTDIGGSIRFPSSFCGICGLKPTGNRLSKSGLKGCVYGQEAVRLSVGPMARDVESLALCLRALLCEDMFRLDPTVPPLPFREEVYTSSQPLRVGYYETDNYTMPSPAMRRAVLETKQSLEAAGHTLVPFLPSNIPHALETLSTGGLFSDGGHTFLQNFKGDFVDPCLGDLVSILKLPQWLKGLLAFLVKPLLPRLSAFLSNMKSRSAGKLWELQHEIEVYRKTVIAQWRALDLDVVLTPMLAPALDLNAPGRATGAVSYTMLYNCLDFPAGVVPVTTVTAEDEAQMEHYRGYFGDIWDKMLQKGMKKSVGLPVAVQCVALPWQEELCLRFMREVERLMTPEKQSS

[10] = target: T3, Diacylglycerol lipase-beta (Mus musculus) (UniProt Q91WC9); assay: Inhibition of DAGLbeta in mouse brain assessed as >15 average spectral count at 50 uM treated for 30 mins by ABPP-MudPIT assay; type: tissue-based
T3 sequence (whole entry): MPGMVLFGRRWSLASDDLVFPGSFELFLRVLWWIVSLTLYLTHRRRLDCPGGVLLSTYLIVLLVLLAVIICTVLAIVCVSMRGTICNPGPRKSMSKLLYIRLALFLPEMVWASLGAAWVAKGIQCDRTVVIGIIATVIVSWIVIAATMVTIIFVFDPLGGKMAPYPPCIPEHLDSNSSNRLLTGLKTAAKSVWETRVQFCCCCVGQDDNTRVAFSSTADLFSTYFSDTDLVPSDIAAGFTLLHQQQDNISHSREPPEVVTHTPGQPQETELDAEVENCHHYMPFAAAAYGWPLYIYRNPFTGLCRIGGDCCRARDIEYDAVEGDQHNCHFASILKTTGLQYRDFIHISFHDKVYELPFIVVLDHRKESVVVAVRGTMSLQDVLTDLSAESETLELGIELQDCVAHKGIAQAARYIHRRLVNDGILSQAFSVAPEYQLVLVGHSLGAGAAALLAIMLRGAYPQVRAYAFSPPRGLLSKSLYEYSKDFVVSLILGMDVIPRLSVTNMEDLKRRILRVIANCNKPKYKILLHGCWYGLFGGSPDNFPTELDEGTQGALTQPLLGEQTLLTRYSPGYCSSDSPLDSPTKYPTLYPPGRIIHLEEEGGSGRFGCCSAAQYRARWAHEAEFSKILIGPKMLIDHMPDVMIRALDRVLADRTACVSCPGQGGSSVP

O=C(NCCCCCCNC(=O)ON=C1CCCCC1)ON=C1CCCCC1
IC50 [1]: > 100 µM
Activity [2]: Active
IC50 [3]: 11 µM
Activity [4]: inactive
IC50 [5]: 10 µM
Activity [6]: Active
Activity [7]: Active
Activity [8]: inactive
IC50 [9]: 70 µM
Activity [10]: inactive

CCCCCCCCCCC[C@@H](C[C@@H]1OC(=O)[C@H]1CCCCCC)OC(=O)[C@H](CC(C)C)NC=O [ORLISTAT]
IC50 [1]: 0.08 µM
Activity [2]: Active
IC50 [3]: 0.05 µM
Activity [4]: inactive
IC50 [5]: > 100 µM
Activity [6]: Active
Activity [8]: inactive
IC50 [9]: > 100 µM
Activity [10]: inactive
